# From ChEMBL document CHEMBL1126930, “New analogues of N-(2-aminoethyl)-4-chlorobenzamide (Ro 16-6491). Some of the most potent monoamine oxidase-B inactivators” (J Med Chem, 1993)
# Test: Inhibition of mitochondrial Monoamine oxidase-B purified from bovine liver
# Method in brief: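 MAO-B purified from bovine liver mitochondria. Enzyme preincubated 20 min with various inactivator concentrations. 10 μL aliquots then assayed for remaining activity in 490 μL of 1 mM benzylamine hydrochloride in 50 mM Tris-HCl, pH 9.0. IC50 extrapolated from plots of percent activity remaining versus inhibitor concentration. Duplicate runs varied by 0–5%.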
row,Structure (SMILES),IC50 [µM]
1,NCCNC(=O)c1ccccc1Br,1.2
2,NCCNC(=O)c1ccccc1,0.25
3,NCCNC(=O)c1ccc(I)cc1,0.17
4,NCCNC(=O)c1ccc([N+](=O)[O-])cc1,48.2
5,NCCNC(=O)c1ccccc1Cl,0.49
6,NCCNC(=O)c1cccc(F)c1,0.2
7,NCCNC(=O)c1ccccc1I,61.5
8,NCCNC(=O)c1ccccc1[N+](=O)[O-],2.17

# Now those with a lower IC50, led by results:
row,IC50 [µM],Structure (SMILES)
1,0.16,NCCNC(=O)c1ccccc1F
2,0.12,NCCNC(=O)c1cccc(Cl)c1
3,0.06,NCCNC(=O)c1cccc([N+](=O)[O-])c1
4,0.056,NCCNC(=O)c1ccc(F)cc1
5,0.052,NCCNC(=O)c1cccc(Br)c1
6,0.045,NCCNC(=O)c1ccc(Cl)cc1
7,0.042,NCCNC(=O)c1ccc(Br)cc1
8,0.037,NCCNC(=O)c1cccc(I)c1
9,0.03,NCCNC(=O)c1ccc(Cl)cn1 [LAZABEMIDE]
